For one series, the target named is Glutamate NMDA receptor. Kind of series: Binding affinity at TCP site of NMDA receptor was determined in rat brain homogenate by [3H]TCP displacement. The format is tissue-based.
For series [1], the target named is Glutamate NMDA receptor (Rattus norvegicus) (UniProt P35439+Q00959+Q00960+Q00961+Q62645+Q8VHN2+Q9R1M7). The series is described as follows: Compound at 10 uM was tested for the inhibition of radioligand [3H]TCP binding to TCP site of NMDA receptor in rat brain homogenate. It counts as tissue-based.
The subject of series [2] is Mus musculus. Kind of series: NMDA antagonistic activity was evaluated […] in cultured mouse cortical neurons by patch clamp recordings designed to measure closed state binding to NMDA receptor-ionophore complex. The format is functional. (The patch-clamp technique gives a direct electrical read-out from membranes.)
The next series deals with Rattus norvegicus. The series is described as follows: In vivo anti-ischemic activity was evaluated in a rat middle cerebral artery occlusion/ reperfusion model of focal ischemia at a dose of 6 mg/kg/h for 6.5 hr (iv, infusion). It counts as functional. A digest of the protocol: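 Rats underwent middle cerebral artery occlusion followed by reperfusion (focal ischemia). The drug was given by continuous intravenous infusion. The read-out was reduction in infarct volume (n = 15).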

Series [3] deals with Mus musculus. Kind of series: NMDA antagonistic activity was evaluated […] in cultured mouse cortical neurons by patch clamp recordings designed to measure closed state binding to NMDA receptor-ionophore complex at 100 uM. The format is functional. A digest of the protocol:
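Value is the percent inhibition of NMDA-induced current at 100 μM, under closed-channel conditions in mouse cortical neuronal cultures.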

For series [4], the species on record is Mus musculus. Kind of series: Inhibitory concentration against NMDA-induced cell death in cultured mouse cortical neurons. It counts as functional.
Series [5] deals with Mus musculus. The series is described as follows: NMDA antagonistic activity was evaluated […] in cultured mouse cortical neurons by patch clamp recordings designed to measure open state binding to NMDA receptor-ionophore complex. It counts as functional.
For series [6], the species on record is Mus musculus. Kind of series: (§1) Ratio of IC50 value for closed channel binding to that of open channel binding. The format is functional.
A short description of series [7]: LogD value of the compound. The format is physicochemical. As to conditions: octanol/water. A digest of the protocol:
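LogD is the partition coefficient between octanol and pH 7.4 buffer. It was measured instrumentally by an outside laboratory.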

The nature of series [8]: as §1. It counts as functional.

These results are taken from ChEMBL document CHEMBL1128339, “Discovery of 6,11-ethano-12,12-diaryl-6,11-dihydrobenzo[b]quinolizinium cations, a novel class of N-methyl-D-aspartate antagonists” (J Med Chem, 1995).

The term Ki denotes a measure of affinity in units of concentration, obtained from inhibition or displacement. A lower Ki goes with a stronger hold on the target. Take `c1ccc2c(c1)C1CC(c3cncs3)(c3cncs3)C2c2cccc[n+]21` (stereo not drawn): the affinity on Glutamate NMDA receptor, expressed as Ki, was 120 nM.
`Clc1cccc(C2(c3cccc(Cl)c3)CC3c4ccccc4C2c2cccc[n+]23)c1` (stereo not drawn) registered a Ki at Glutamate NMDA receptor of 104 nM.
For orientation: inhibition means the change of the read-out against control, counted positive when it falls. A lower inhibition goes with a weak effect. In series [1], `c1ccc2c(c1)C1CC(c3ccncc3)(c3ccncc3)C2c2cccc[n+]21` (stereo not drawn) displayed an inhibition of 54%.
For the compound `Brc1ccc(C2(c3ccc(Br)cc3)CC3c4ccccc4C2c2cccc[n+]23)cc1` (stereo not drawn), the inhibition in [1] amounted to 22%.
One may read the IC50 as the concentration at which inhibition is half-maximal. As usually defined, the inhibition in vivo is the share of the control response that was lost under treatment. A high value points to a strong effect. For orientation: Inhibition means the relative decrease from the control value, in per cent. In general, logD refers to the decadic logarithm of the distribution of all forms, ionised or not, between an organic phase and buffer at a given pH. On to `[Cl-].c1ccc2c(c1)C1CC(c3ccoc3)(c3ccoc3)C2c2cccc[n+]21` (stereo not drawn), for which the results for the IC50 in the series on Mus musculus [2], in the series filed under Mus musculus [4] and with Mus musculus [5] were more than 100000 nM, 39 nM and 140 nM, respectively. Also, in the series on Rattus norvegicus, the inhibition in vivo at 6 mg/kg/h was determined as 50%. Also, the Inhibition in the series with Mus musculus [3] is listed as 12%. The Ratio in the series filed under Mus musculus [6] is recorded as more than 700. The compound further had an inhibition constant (Ki) at Glutamate NMDA receptor of 1.8 nM. The logD in series [7] (read-out: logD) is -3.41.
As to `c1ccc2c(c1)C1CC(c3ccsc3)(c3ccsc3)C2c2cccc[n+]21` (stereo not drawn), in the series filed under Mus musculus [4], half-maximal inhibition (IC50) was put at 45 nM. Affinity at Glutamate NMDA receptor was put at a Ki of 1.8 nM.
Turning to `Brc1cccc(C2(c3cccc(Br)c3)CC3c4ccccc4C2c2cccc[n+]23)c1` (stereo not drawn), the Ki on Glutamate NMDA receptor turned out to be 185 nM.
In turn, `c1ccc2c(c1)C1CC(c3nccs3)(c3nccs3)C2c2cccc[n+]21` (stereo not drawn) gave an inhibition constant (Ki) on Glutamate NMDA receptor of 17 nM.
Take `c1csc(C2(c3cccs3)CC3c4ccccc4C2c2cccc[n+]23)c1` (stereo not drawn): the midpoint of inhibition in the series listed under Mus musculus [4], the IC50, lay at 23 nM. At Glutamate NMDA receptor, this compound displayed a Ki of 2.1 nM.
On Glutamate NMDA receptor, `c1ccc2c(c1)C1CC(c3cocn3)(c3cocn3)C2c2cccc[n+]21` (stereo not drawn) came in with an inhibitory constant (Ki) of 93 nM.
For the compound `CCOC1(OCC)C2c3ccccc3C([n+]3ccccc32)C1(C)C.[Cl-]` (stereo not drawn), the IC50 is more than 100000 nM with Mus musculus [2] and 260 nM in the series on Mus musculus [5]. Moreover, the Inhibition with Mus musculus [3] is -8.5%. Besides, in the series listed under Mus musculus [6], the Ratio is more than 384. Further, the Ki at Glutamate NMDA receptor turned out to be 5.3 nM. This compound also had a logD in series [7] of -4.08.
`Fc1ccc(C2(c3ccc(F)cc3)CC3c4ccccc4C2c2cccc[n+]23)cc1` (stereo not drawn) yielded a Ki on Glutamate NMDA receptor of 2210 nM.
At Glutamate NMDA receptor, `COc1cccc(C2(c3cccc(OC)c3)CC3c4ccccc4C2c2cccc[n+]23)c1` (stereo not drawn) came in with a Ki of 41 nM.
The compound `c1ccc2c(c1)C1CC(c3cc[nH]c3)(c3cc[nH]c3)C2c2cccc[n+]21` (stereo not drawn) displayed an IC50 in the series listed under Mus musculus [4] of 30 nM. Besides, affinity at Glutamate NMDA receptor was put at a Ki of 3.1 nM.
The compound `Clc1ccc(C2(c3ccc(Cl)cc3)CC3c4ccccc4C2c2cccc[n+]23)cc1` (stereo not drawn) displayed an inhibition in series [1] of 45%.
Consider `c1ccc2c(c1)C1CC(c3ncc[nH]3)(c3ncc[nH]3)C2c2cccc[n+]21` (stereo not drawn), for which the Ki on Glutamate NMDA receptor was found to be 1670 nM.
As for `c1ccc(C2(c3ccccc3)CC3c4ccccc4C2c2cccc[n+]23)cc1` (stereo not drawn), the midpoint of inhibition in the series listed under Mus musculus [4], the IC50, lay at 197 nM. At Glutamate NMDA receptor, this compound had an inhibitory constant (Ki) of 8.2 nM.
Regarding `c1cncc(C2(c3cccnc3)CC3c4ccccc4C2c2cccc[n+]23)c1` (stereo not drawn), the affinity at Glutamate NMDA receptor, expressed as Ki, was 2270 nM.
The same measure, in the same setting: with `COc1ccc(C2(c3ccc(OC)cc3)CC3c4ccccc4C2c2cccc[n+]23)cc1` (stereo not drawn) the figure was 28100 nM.
Regarding `C[C@]12N[C@H](Cc3ccccc31)c1ccccc12` [DIZOCILPINE], the IC50 in the series on Mus musculus [2] was 5800 nM; in the series filed under Mus musculus [4], 67 nM; in the series on Mus musculus [5], 100 nM. Further, the logD in [7] (read-out: logD) came out at 1.79.
Regarding `c1ccc(C2(N3CCCCC3)CCCCC2)cc1` [PHENCYCLIDINE], the concentration for half-maximal inhibition (IC50) with Mus musculus [2] is 13900 nM; in the series with Mus musculus [5], 270 nM. Besides, the Ratio in series [8] stood at 51. Also, the pH-dependent lipophilicity (logD) in series [7] (read-out: logD) came out at 1.76.
In the series filed under Mus musculus [4], `c1coc(C2(c3ccco3)CC3c4ccccc4C2c2cccc[n+]23)c1` (stereo not drawn) had an IC50 of 36 nM. At Glutamate NMDA receptor, this compound had a Ki of 1.9 nM.
On the same counts, the results for `c1ccc2c(c1)C1CC(c3cc[nH]n3)(c3cc[nH]n3)C2c2cccc[n+]21` (stereo not drawn) are 271 nM and 13 nM.
At Glutamate NMDA receptor, `c1ccc(C2(c3ccccn3)CC3c4ccccc4C2c2cccc[n+]23)nc1` (stereo not drawn) came in with a Ki of 8.4 nM.
